Reference: ChEMBL document CHEMBL3804761, “Synthesis of a stable and orally bioavailable englerin analogue” (Bioorg Med Chem Lett, 2016)

Columns and labels:
Assay type in all cases: functional
[1] = Growth inhibition of human Caki1 cells incubated for 48 hrs by sulforhodamine B assay; details: CAKI-1, 48 h
Method in brief: (§1)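 NCI 60-cell-line panel, standard protocol. Cells exposed to compound for two days, growth read by sulforhodamine B staining. Tested at five 10-fold dilutions, top concentration 100 µM, to give dose-response curves.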

[2] = Growth inhibition of human OVCAR4 cells incubated for 48 hrs by sulforhodamine B assay; details: OVCAR-4, 48 h; method in brief: as §1
[3] = Growth inhibition of human SKOV3 cells assessed as cell growth at 10 uM incubated for 48 hrs by sulforhodamine B assay relative to control; details: SK-OV-3, 48 h, read-out: Activity
Method in brief: (§2)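 Run in the standard NCI 60-cell-line screen. Cells were exposed to drug for two days, and the read-out was sulforhodamine B staining. Compound was tested at a single final concentration of 10 µM in every line, and results are reported as growth percent.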

[4] = system: T47D; experiment: Growth inhibition of human T47D cells assessed as cell growth at 10 uM incubated for 48 hrs by sulforhodamine B assay relative to control; details: read-out: Activity
Method in brief: (§3)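 NCI 60-cell line standard protocol, one-dose screen: single final concentration 10 µM, 2-day drug exposure, sulforhodamine B (SRB) endpoint; read-out is growth percent relative to untreated control.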

[5] = Growth inhibition of human HL-60(TB) cells incubated for 48 hrs by sulforhodamine B assay; details: HL-60, 48 h; method in brief: as §1
[6] = system: Malme-3M; experiment: Growth inhibition of human MALME-3M cells incubated for 48 hrs by sulforhodamine B assay; method in brief: as §1
[7] = Growth inhibition of human LOXIMVI cells incubated for 48 hrs by sulforhodamine B assay; details: LOX IMVI; method in brief: as §1
[8] = system: KM12; experiment: Growth inhibition of human KM12 cells assessed as cell growth at 10 uM incubated for 48 hrs by sulforhodamine B assay relative to control; details: KM12, 48 h, read-out: Activity; method in brief: as §2
[9] = system: SK-MEL-5; experiment: Growth inhibition of human SK-MEL-5 cells incubated for 48 hrs by sulforhodamine B assay; details: SK-MEL-5, 48 h; method in brief: as §1
[10] = Growth inhibition of human OVCAR5 cells assessed as cell growth at 10 uM incubated for 48 hrs by sulforhodamine B assay relative to control; details: OVCAR-5, 48 h, read-out: Activity; method in brief: as §2
[11] = Growth inhibition of human OVCAR5 cells incubated for 48 hrs by sulforhodamine B assay; details: OVCAR-5, 48 h; method in brief: as §1
[12] = Growth inhibition of human LOXIMVI cells assessed as cell growth at 10 uM incubated for 48 hrs by sulforhodamine B assay relative to control; details: LOX IMVI, read-out: Activity
Method in brief: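 Single-dose screen in the NCI 60-cell-line panel at one final concentration of 10 µM. Two-day drug exposure with a sulforhodamine B endpoint. Values are growth percent for each cell line.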

[13] = Growth inhibition of human HOP62 cells incubated for 48 hrs by sulforhodamine B assay; details: HOP-62, 48 h; method in brief: as §1
[14] = system: MDA-MB-231; experiment: Growth inhibition of human MDA-MB-231 cells assessed as cell growth at 10 uM incubated for 48 hrs by sulforhodamine B assay relative to control; details: MDA-MB-231, 48 h, read-out: Activity; method in brief: as §2
[15] = system: A498; experiment: Growth inhibition of human A498 cells incubated for 48 hrs by sulforhodamine B assay; details: A498, 48 h
[16] = Growth inhibition of human PC3 cells incubated for 48 hrs by sulforhodamine B assay; details: PC-3, 48 h; method in brief: as §1
[17] = Growth inhibition of human RXF393 cells incubated for 48 hrs by sulforhodamine B assay; details: RXF 393, 48 h
Method in brief: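 Run in the NCI 60-cell-line protocol, with 2-day drug exposure and sulforhodamine B read-out. Dose-response testing used five 10-fold dilutions starting from a high concentration of 100 µM.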

[18] = Growth inhibition of human Hs 578T cells assessed as cell growth at 10 uM incubated for 48 hrs by sulforhodamine B assay relative to control; details: read-out: Activity
[19] = Growth inhibition of human HOP92 cells incubated for 48 hrs by sulforhodamine B assay; details: HOP-92, 48 h; method in brief: as §1
[20] = Growth inhibition of human HCC2998 cells incubated for 48 hrs by sulforhodamine B assay; details: HCC 2998, 48 h; method in brief: as §1
[21] = system: SR; experiment: Growth inhibition of human SR cells incubated for 48 hrs by sulforhodamine B assay
Method in brief: (§4)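 Tested in the standard NCI 60-cell-line protocol with two-day drug exposure and a sulforhodamine B endpoint. Compounds were first screened at a single final concentration of 10 µM, reported as growth percent. They were then run as five 10-fold dilutions starting from a high concentration of 100 µM to give dose-response curves.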

[22] = system: NCI/ADR-RES; experiment: Growth inhibition of human NCI/ADR-RES cells incubated for 48 hrs by sulforhodamine B assay; method in brief: as §1
[23] = Growth inhibition of human UACC257 cells incubated for 48 hrs by sulforhodamine B assay; details: UACC-257, 48 h; method in brief: as §4
[24] = Growth inhibition of human UACC257 cells assessed as cell growth at 10 uM incubated for 48 hrs by sulforhodamine B assay relative to control; details: UACC-257, 48 h, read-out: Activity; method in brief: as §3
[25] = system: NCI-H23; experiment: Growth inhibition of human NCI-H23 cells assessed as cell growth at 10 uM incubated for 48 hrs by sulforhodamine B assay relative to control; details: NCI-H23, 48 h, read-out: Activity; method in brief: as §2
[26] = system: MDA-MB-468; experiment: Growth inhibition of human MDA-MB-468 cells incubated for 48 hrs by sulforhodamine B assay; details: MDA-MB-468, 48 h; method in brief: as §1
[27] = read-out: pLC50 (the source's name) (converted)

Compound: CC(C)[C@@]12C[C@@H](NC(=O)CO)[C@@](C)(O1)[C@@H]1CC[C@@H](C)[C@H]1[C@@H]2OC(=O)/C=C/c1ccccc1
- GI50 [1]: 9.55 µM
- LC50 [1]: > 50.1 µM
- TGI ([1]; read-out: pTGI (converted)): > 50.1 µM
- GI50 [2]: 17.8 µM
- LC50 (concentration killing 50% of cells) [2]: > 50.1 µM
- TGI ([2]; read-out: pTGI (converted)): > 50.1 µM
- growth at 10 µM [3]: 101%
- growth at 10 µM [4]: 76.3%
- GI50 [5]: 14.5 µM
- CC50 [5, 27]: > 50.1 µM
- TGI ([5]; read-out: pTGI (converted)): 37.2 µM
- GI50 [6]: 20.9 µM
- LC50 [6]: > 50.1 µM
- TGI ([6]; read-out: pTGI (converted)): > 50.1 µM
- GI50 [7]: 14.5 µM
- LC50 [7]: > 50.1 µM
- TGI ([7]; read-out: pTGI (converted)): > 50.1 µM
- growth at 10 µM [8]: 111%
- GI50 [9]: 12.9 µM
- LC50 [9]: > 50.1 µM
- TGI ([9]; read-out: pTGI (converted)): 42.7 µM
- growth at 10 µM [10]: 93%
- GI50 [11]: 23.4 µM
- LC50 [11]: > 50.1 µM
- TGI ([11]; read-out: pTGI (converted)): > 50.1 µM
- growth at 10 µM [12]: 102%
- GI50 [13]: 35.5 µM
- LC50 [13]: > 50.1 µM
- TGI ([13]; read-out: pTGI (converted)): > 50.1 µM
- growth at 10 µM [14]: 97.2%
- LC50 [15]: 29.5 µM
- GI50 ([15]; read-out: GI50): 0.162 µM
- GI50 ([15]; read-out: pGI50 (converted)): 0.162 µM
- TGI ([15]; read-out: pTGI (converted)): 2.45 µM
- GI50 [16]: 11.7 µM
- CC50 [16, 27]: > 50.1 µM
- TGI ([16]; read-out: pTGI (converted)): > 50.1 µM
- GI50 [17]: 2.09 µM
- CC50 [17, 27]: > 50.1 µM
- TGI ([17]; read-out: pTGI (converted)): 24.5 µM
- growth at 10 µM [18]: 9%
- GI50 [19]: 5.25 µM
- LC50 [19]: > 50.1 µM
- TGI ([19]; read-out: pTGI (converted)): 24 µM
- GI50 [20]: 15.8 µM
- LC50 [20]: > 50.1 µM
- TGI ([20]; read-out: pTGI (converted)): > 50.1 µM
- GI50 [21]: 13.5 µM
- LC50 [21]: > 50.1 µM
- TGI ([21]; read-out: pTGI (converted)): 37.2 µM
- GI50 [22]: 3.47 µM
- LC50 [22]: > 50.1 µM
- TGI ([22]; read-out: pTGI (converted)): > 50.1 µM
- GI50 [23]: 10.5 µM
- CC50 [23, 27]: > 50.1 µM
- TGI ([23]; read-out: pTGI (converted)): 45.7 µM
- growth at 10 µM [24]: 104%
- growth at 10 µM [25]: 81.9%
- GI50 [26]: 12.3 µM
- CC50 [26, 27]: > 50.1 µM
- TGI ([26]; read-out: pTGI (converted)): > 50.1 µM
